This note sets out measurements from ChEMBL document CHEMBL1154638, “14beta-Arylpropiolylamino-17-cyclopropylmethyl-7,8-dihydronormorphinones and related opioids. Further examples of pseudoirreversible mu opioid receptor antagonists” (J Med Chem, 2009).

As usually defined, the Ki is the dissociation constant of the complex between target and ligand, obtained from inhibition or displacement. What is called EC50 is the concentration giving half of the maximal effect.

Assay [1] addresses T1, Delta-type opioid receptor (Homo sapiens, UniProt P41143). Kind of assay: Displacement of [3H]DPDPE from human recombinant delta opioid receptor expressed in CHO cells by liquid scintillation counting. The class given is cell-based. An outline of the steps:
(§1)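 Competitive displacement binding uses membranes from CHO cells expressing recombinant human opioid receptors. Radioligands are [3H]DAMGO for mu and [3H]DPDPE for delta. Ki is reported in nM as the mean of two experiments, each run in triplicate.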
Background: Loss of bound radioactivity is the signal in a displacement assay; it reports binding, not function.

Assay [2] concerns the target T2, Kappa-type opioid receptor (Homo sapiens, UniProt P41145). Kind of assay: Displacement of [3H]U69593 from human recombinant kappa opioid receptor expressed in CHO cells by liquid scintillation counting. The class given is cell-based.
The test system of assay [3] is Mus musculus. Kind of assay: Antinociceptive activity against acetic acid-induced writhing in Swiss mouse assessed as reversal of […] response at 3.2 mg/kg, ip by writhing assay. Type of assay: functional, organism-based. Also on record: dose 3.2 mg/kg. Summed up: (§2)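 Mouse abdominal stretch assay. […] Stretches were counted, with saline as vehicle. Statistics used one-way ANOVA with Dunnett's post hoc test versus agonist alone and versus test ligand alone.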
For orientation: An intraperitoneal irritant provokes the stretching counted in writhing tests.

Assay [4] concerns Mus musculus. Type of assay: functional, organism-based. Also on record: dose 3.2 mg/kg. Conditions: Swiss, 3.2 mg/kg.
For assay [5], the system named is Mus musculus. The assay is described as follows: Antinociceptive activity against acetic acid-induced writhing in Swiss mouse assessed as reversal of […] response at 1 mg/kg, ip by writhing assay. The class given is functional, organism-based. Also on record: dose 1 mg/kg.
In assay [6] the test system is Mus musculus. Kind of assay: Antinociceptive activity in Swiss mouse assessed as tail withdrawal response at 100 mg/kg, ip after 3 days by warm-water tail-withdrawal assay. Type of assay: functional. Conditions: route intraperitoneal.
Assay [7] deals with Mus musculus. Kind of assay: Antinociceptive activity in Swiss mouse assessed as tail withdrawal response at 100 mg/kg, ip after 30 mins by warm-water tail-withdrawal assay. Type of assay: functional. The settings on record: route intraperitoneal.
The next assay deals with Mu-type opioid receptor (Homo sapiens, UniProt P35372). The assay is described as follows: Displacement of [3H]DAMGO from human recombinant mu opioid receptor expressed in CHO cells by liquid scintillation counting. The class given is cell-based. An outline of the steps:
as §1

Assay [8] concerns Mus musculus. The class given is functional, organism-based. Also on record: dose 1 mg/kg. The settings on record: Swiss, 1 mg/kg.
In assay [9] the test system is Mus musculus. Kind of assay: Antinociceptive activity against acetic acid-induced writhing in Swiss mouse assessed as reversal of mu opioid receptor agonist morphine response at 1 mg/kg, ip by writhing assay. Also on record: dose 1 mg/kg. Type of assay: functional, organism-based.
Assay [10] deals with Mus musculus. Kind of assay: Antinociceptive activity against acetic acid-induced writhing in Swiss mouse assessed as reversal of mu opioid receptor agonist morphine response at 3.2 mg/kg, ip by writhing assay. The class given is functional, organism-based. Also on record: dose 3.2 mg/kg. Summed up:
as §2

The target of assay [11] is T2, Kappa-type opioid receptor. The assay is described as follows: Agonist activity at human kappa opioid receptor expressed in CHO cells assessed as [35S]GTPgammaS binding. The class given is functional, cell-based. Summed up:
(§3)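 Membranes from CHO cells transfected with individual recombinant human opioid receptors (mu, delta or kappa). Ligand-stimulated [35S]GTPγS binding is measured at each receptor type, for agonist stimulation and for antagonism. At kappa, agonist efficacy is expressed as % stimulation relative to U69593, alongside EC50.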
In general terms: GTPγS is a poorly hydrolysed GTP analogue; its binding reports G protein activation.

The target in assay [12] is T2, Kappa-type opioid receptor. The assay is described as follows: Agonist activity at human kappa opioid receptor expressed in CHO cells assessed as [35S]GTPgammaS binding relative to U69593. The class given is functional, cell-based. Summed up: as §3
Assay [13] can be described thus: Displacement of [3H]DPDPE from human recombinant delta opioid receptor expressed in CHO cells by liquid scintillation counting.
Assay [14] deals with Mus musculus. Kind of assay: Antinociceptive activity in Swiss mouse assessed as inhibition of acetic acid-induced writhing at 0.32 mg/kg, ip by writhing assay. The class given is functional, organism-based. Also on record: dose 0.32 mg/kg.
The subject of assay [15] is Mus musculus. The assay is described as follows: Antinociceptive activity in Swiss mouse assessed as inhibition of acetic acid-induced writhing at 0.32 mg/kg, ip by writhing assay in presence of delta opioid receptor antagonist naltrindole. Type of assay: functional, organism-based. Also on record: dose 0.32 mg/kg.
The target in assay [16] is T1, Delta-type opioid receptor. Kind of assay: Agonist activity at human delta opioid receptor expressed in CHO cells assessed as [35S]GTPgammaS binding. The class given is functional, cell-based. An outline of the steps:
as §3

For assay [17], the system named is Mus musculus. Kind of assay: Antinociceptive activity in Swiss mouse assessed as inhibition of acetic acid-induced writhing at 0.32 mg/kg, ip by writhing assay in presence of kappa opioid receptor antagonist norBNI. The class given is functional, organism-based. Also on record: dose 0.32 mg/kg.
The target in assay [18] is T1, Delta-type opioid receptor. Kind of assay: Agonist activity at human delta opioid receptor expressed in CHO cells assessed as [35S]GTPgammaS binding relative to DPDPE. Type of assay: functional, cell-based. An outline of the steps: as §3
The subject of assay [19] is Mus musculus. The assay is described as follows: Antinociceptive activity in Swiss mouse assessed as tail withdrawal response at 3.2 mg/kg, ip by warm-water tail-withdrawal assay. Type of assay: functional, organism-based. Also on record: dose 3.2 mg/kg. Summed up: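 Mouse warm-water (50 °C) tail-withdrawal assay. Compound was given across a dose range, and antinociception was expressed as a percentage of the maximum possible effect.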

For assay [20], the system named is Mus musculus. The assay is described as follows: Antinociceptive activity in Swiss mouse assessed as inhibition of acetic acid-induced writhing at 0.32 mg/kg, ip by writhing assay in presence of mu opioid receptor antagonist M-CAM. Type of assay: functional, organism-based. Also on record: dose 0.32 mg/kg.
The test system of assay [21] is Mus musculus. The assay is described as follows: Antinociceptive activity in Swiss mouse assessed as tail withdrawal response at 100 mg/kg, ip after […] by warm-water tail-withdrawal assay. Conditions: route intraperitoneal. Type of assay: functional.

The source made the active and inactive calls. The rule behind the calls is not given here.

Chain of Mu-type opioid receptor (P35372 whole entry): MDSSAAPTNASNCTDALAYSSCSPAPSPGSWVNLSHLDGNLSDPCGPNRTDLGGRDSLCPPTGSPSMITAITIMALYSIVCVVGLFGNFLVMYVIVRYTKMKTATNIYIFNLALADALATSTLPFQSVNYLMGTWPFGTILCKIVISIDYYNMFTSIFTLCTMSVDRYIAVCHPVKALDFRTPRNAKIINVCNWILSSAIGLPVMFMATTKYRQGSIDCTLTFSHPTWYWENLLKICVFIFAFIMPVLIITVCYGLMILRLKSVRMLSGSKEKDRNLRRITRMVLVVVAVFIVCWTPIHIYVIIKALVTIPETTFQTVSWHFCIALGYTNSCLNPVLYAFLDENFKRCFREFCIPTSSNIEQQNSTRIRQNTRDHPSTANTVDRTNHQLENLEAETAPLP
T2 sequence (P41145 whole entry): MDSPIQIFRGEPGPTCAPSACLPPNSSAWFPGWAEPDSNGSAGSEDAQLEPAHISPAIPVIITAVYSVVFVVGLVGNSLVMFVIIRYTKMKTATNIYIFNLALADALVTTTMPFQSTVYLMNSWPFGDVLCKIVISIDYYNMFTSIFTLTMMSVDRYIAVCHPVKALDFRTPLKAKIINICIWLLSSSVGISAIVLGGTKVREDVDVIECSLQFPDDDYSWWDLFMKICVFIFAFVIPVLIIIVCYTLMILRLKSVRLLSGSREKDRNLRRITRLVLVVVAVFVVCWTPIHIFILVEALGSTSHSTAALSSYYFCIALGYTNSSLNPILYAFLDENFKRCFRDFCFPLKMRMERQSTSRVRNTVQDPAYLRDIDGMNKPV
T1 sequence (P41143 whole entry): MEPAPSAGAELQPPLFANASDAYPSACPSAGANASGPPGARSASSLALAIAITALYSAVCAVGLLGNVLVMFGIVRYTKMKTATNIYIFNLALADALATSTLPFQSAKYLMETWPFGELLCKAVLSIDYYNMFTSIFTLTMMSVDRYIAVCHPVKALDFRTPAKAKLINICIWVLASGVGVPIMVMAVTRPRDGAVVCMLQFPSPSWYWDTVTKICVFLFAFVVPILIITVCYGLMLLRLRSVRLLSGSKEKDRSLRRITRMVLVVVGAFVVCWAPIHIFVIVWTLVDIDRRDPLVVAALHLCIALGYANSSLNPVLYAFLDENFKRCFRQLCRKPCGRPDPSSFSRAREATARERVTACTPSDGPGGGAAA

With `O=C(C#Cc1ccc(Cl)cc1)N[C@@]12CCC(=O)[C@@H]3Oc4c(O)ccc5c4[C@@]31CCN(CC1CC1)[C@@H]2C5`, the Ki in assay [1] was 5.41 nM; in assay [2], 2.73 nM; at Mu-type opioid receptor it was 3.75 nM. The result with Mus musculus [3], in the assay on Mus musculus [4], in the assay on Mus musculus [5], in the assay on Mus musculus [8], with Mus musculus [9] and in the assay with Mus musculus [10] was Active. For the same compound, the Activity was found to be 20% with Mus musculus [6] and 0% in the assay on Mus musculus [7].

Consider `O=C1CC[C@@]2(NCC#Cc3ccc(Cl)cc3)[C@H]3Cc4ccc(O)c5c4[C@@]2(CCN3CC2CC2)[C@H]1O5`, for which the Ki in assay [1] amounted to 3.26 nM; in [2] it was 2.89 nM; at Mu-type opioid receptor, 0.97 nM.

In the case of `COc1ccc2c3c1O[C@H]1C(=O)CC[C@@]4(NC(=O)C#Cc5ccc(Cl)cc5)[C@@H](C2)N(CC2CC2)CC[C@]314`, the values for the Ki (in assay [1]; in assay [2]; at Mu-type opioid receptor) were 65.2 nM, 13.7 nM and 7.43 nM, respectively. The EC50 in assay [11] is 20 nM. Moreover, the Activity in the assay on Mus musculus [7] turned out to be 0%; in [12] it was 25%.

Take `COc1ccc2c3c1O[C@H]1C(=O)CC[C@@]4(NC/C=C/c5ccc(Cl)cc5)[C@@H](C2)N(CC2CC2)CC[C@]314`: the Ki in assay [2] amounted to 53.6 nM; in assay [13], 44.5 nM; at Mu-type opioid receptor, 0.7 nM.

Consider `COc1ccc2c3c1O[C@H]1C(=O)CC[C@@]4(NC(=O)C#Cc5ccccc5)[C@@H](C2)N(CC2CC2)CC[C@]314`, for which the outcome with Mus musculus [14], in the assay with Mus musculus [15], in the assay on Mus musculus [17] and with Mus musculus [19] was Active. Moreover, the results for the Ki (in assay [1]; in assay [2]; on Mu-type opioid receptor) were 28.3 nM, 7.86 nM and 1.46 nM, respectively. For the same compound, the EC50 in assay [11] is 3.18 nM; in assay [16], 75.1 nM. Also, the Activity in [18] came to 47%; in [12] it was 77%. For the same compound, the result in the assay with Mus musculus [20] was inactive.

With `COc1ccc2c3c1O[C@H]1C(=O)CC[C@@]4(NCC#Cc5ccc(Cl)cc5)[C@@H](C2)N(CC2CC2)CC[C@]314`, the figures for the Ki (in assay [1]; in assay [2]; at Mu-type opioid receptor) were 136 nM, 74.4 nM and 9.68 nM, respectively.

Turning to `O=C(C#Cc1ccccc1)N[C@@]12CCC(=O)[C@@H]3Oc4c(O)ccc5c4[C@@]31CCN(CC1CC1)[C@@H]2C5`, the figures for the inhibition constant (Ki) (in assay [1]; in [2]; on Mu-type opioid receptor) were 1.6 nM, 1.12 nM and 1.31 nM, respectively. Further, the EC50 in [11] stood at 0.3 nM. Further, the Activity worked out at 0% in the assay with Mus musculus [21] and 21% in assay [12].
